From ChEMBL document CHEMBL1772966, “3,5-Bis(benzylidene)-1-[3-(2-hydroxyethylthio)propanoyl]piperidin-4-ones: a novel cluster of potent tumor-selective cytotoxins” (J Med Chem, 2011)
pIC50: −log10 of the molar value. The source made the active and inactive calls. The rule behind the calls is not given here.

What was measured:
[1] = system: Mus musculus; test: Neurotoxicity in mouse at 30 to 300 mg/kg, ip after 0.5 hrs by rotarod method; assay type: toxicity, organism-based; parameters: dose 30-300 mg/kg, route intraperitoneal; details: in vivo
Method in brief: (§1)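 Mice given 30, 100 and 300 mg/kg by intraperitoneal injection; animals scored for mortality and neurotoxicity at 0.5 and 4 h after dosing.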

[2] = system: Mus musculus; test: Toxicity in mouse assessed as mortality at 30 to 300 mg/kg, ip after 0.5 to 4 hrs; assay type: organism-based; parameters: dose 30-300 mg/kg, route intraperitoneal; details: in vivo
Method in brief: (§2)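 Mice dosed intraperitoneally at 30, 100 and 300 mg/kg; animals observed for deaths and neurological deficit at 0.5 and 4 h after injection.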

[3] = Anticancer activity against human Molt4/C8 cells after 72 hrs; assay type: functional, cell-based; details: MOLT-4, 72 h
[4] = system: CCRF-CEM; test: Anticancer activity against human CEM cells after 72 hrs; assay type: functional, cell-based
[5] = system: L1210; test: Anticancer activity against mouse L1210 cells after 48 hrs; assay type: functional, cell-based; details: L1210, 48 h
[6] = system: Mus musculus; test: Neurotoxicity in mouse at 30 to 300 mg/kg, ip after 0.5 to 4 hrs by rotarod method; assay type: toxicity, organism-based; parameters: dose 30-300 mg/kg, route intraperitoneal; details: in vivo; method in brief: as §2
[7] = system: HCT-116; test: Anticancer activity against human HCT116 cells; assay type: functional, cell-based
[8] = system: KM12; test: Anticancer activity against human KM12 cells; assay type: functional, cell-based
[9] = system: HL-60; test: Anticancer activity against human HL60 cells; assay type: functional, cell-based
[10] = system: HCT-15; test: Anticancer activity against human HCT15 cells; assay type: functional, cell-based
[11] = system: SW-620; test: Anticancer activity against human SW620 cells; assay type: functional, cell-based
[12] = system: HT-29; test: Anticancer activity against human HT-29 cells; assay type: functional, cell-based
[13] = system: HCC 2998; test: Anticancer activity against human HCC2998 cells; assay type: functional, cell-based
[14] = system: K562; test: Anticancer activity against human K562 cells; assay type: functional, cell-based
[15] = system: CCRF-CEM; test: Anticancer activity against human CCRF-CEM cells; assay type: functional, cell-based
[16] = system: COLO 205; test: Anticancer activity against human COLO205 cells; assay type: functional, cell-based
[17] = system: Mus musculus; test: Neurotoxicity in mouse at 30 to 300 mg/kg, ip after 4 hrs by rotarod method; assay type: toxicity, organism-based; parameters: dose 30-300 mg/kg, route intraperitoneal; details: in vivo; method in brief: as §1
[18] = system: RPMI-8226; test: Anticancer activity against human RPMI8226 cells; assay type: functional, cell-based
[19] = system: HSC-3; test: Cytotoxicity against human HSC3 cells after 48 hrs; assay type: functional; details: HSC-3, 48 h
[20] = system: HSC-3; test: Selectivity index, ratio of average CC50 for normal human cell line to CC50 for human HSC3 cells
[21] = system: CCRF-CEM; test: Ratio of melphalan IC50 to compound IC50 for human CEM cells; assay type: functional
[22] = system: HSC-2; test: Induction of mitochondrial pathway-dependent apoptosis in human HSC2 cells assessed as caspase 3 activation at 1 to 3 uM; assay type: functional, cell-based
Method in brief: (§3)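 Caspase-3 activity measured in lysates of treated HL-60 and HSC-2 cells: 100 μg protein per assay, incubated 2 h with the substrate. Mean ± SD of three experiments.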

[23] = system: HL-60; test: Selectivity index, ratio of average CC50 for normal human cell line to CC50 for human HL-60 cells
[24] = system: L1210; test: Ratio of melphalan IC50 to compound IC50 for mouse L1210 cells; assay type: functional
[25] = system: MOLT-4; test: Ratio of melphalan IC50 to compound IC50 for human Molt4/C8 cells; assay type: functional
[26] = system: HL-60; test: Induction of mitochondrial pathway-dependent apoptosis in human HL60 cells assessed as DNA fragmentation at 0.5 to 8 uM after 6 hrs by agarose gel electrophoresis; assay type: functional, cell-based
Method in brief: (§4)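 Cells exposed 6 h to a range of concentrations; a UV-irradiated comparison was given 1 min of UV. Treated and control cells were then held 3 h in regular culture medium, after which DNA was extracted and run on 2% agarose gel electrophoresis.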

[27] = system: HSC-4; test: Selectivity index, ratio of average CC50 for normal human cell line to CC50 for human HSC4 cells
[28] = system: HSC-2; test: Selectivity index, ratio of average CC50 for normal human cell line to CC50 for human HSC2 cells
[29] = system: HSC-4; test: Cytotoxicity against human HSC4 cells after 48 hrs; assay type: functional; details: HSC-4, 48 h
[30] = system: HL-60; test: Induction of mitochondrial pathway-dependent apoptosis in human HL60 cells assessed as caspase 3 activation at 1 to 3 uM; assay type: functional, cell-based; method in brief: as §3
[31] = system: HL-60; test: Cytotoxicity against human HL60 cells after 48 hrs; assay type: functional; details: HL-60, 48 h
[32] = system: HSC-2; test: Induction of mitochondrial pathway-dependent apoptosis in human HSC2 cells assessed as DNA fragmentation at 0.5 to 8 uM after 6 hrs by agarose gel electrophoresis; assay type: functional, cell-based; method in brief: as §4
[33] = system: HSC-2; test: Cytotoxicity against human HSC2 cells after 48 hrs; assay type: functional; details: HSC-2, 48 h
[34] = Cytotoxicity against human HPLF cells after 48 hrs; assay type: cell-based
[35] = Cytotoxicity against human HGF cells after 48 hrs; assay type: cell-based
[36] = Cytotoxicity against human HPC cells after 48 hrs; assay type: cell-based

SMILES | Activity [1] | Activity [2] | pIC50 [3] | pIC50 [4] | pIC50 [5] | Activity [6] | pIC50 [7] | pIC50 [8] | pIC50 [9] | pIC50 [10] | pIC50 [11] | pIC50 [12] | pIC50 [13] | pIC50 [14] | pIC50 [15] | pIC50 [16] | pIC50 [18] | further results
Cc1ccc(/C=C2\CN(C(=O)CCSCCS(=O)(=O)O)C/C(=C\c3ccc(C)cc3)C2=O)cc1 | Toxic | Non-toxic | 4.10 | 3.71 | 3.70 | – | – | – | – | – | – | – | – | – | – | – | – | –
O=C1/C(=C/c2ccc([N+](=O)[O-])cc2)CN(C(=O)CCSCCS(=O)(=O)O)C/C1=C\c1ccc([N+](=O)[O-])cc1 | – | Non-toxic | 5.16 | 5.13 | 4.94 | Non-toxic | – | – | – | – | – | – | – | – | – | – | – | –
O=c1[nH]cc(F)c(=O)[nH]1 [FLUOROURACIL] | – | – | – | – | – | – | 5.07 | 5.08 | < 4.00 | 5.01 | < 4.00 | 4.99 | 4.87 | 5.62 | 4.48 | 5.38 | – | –
COc1ccc(/C=C2\CN(C(=O)CCSCCS)C/C(=C\c3ccc(OC)cc3)C2=O)cc1 | Toxic | Non-toxic | 5.56 | 5.49 | 4.96 | – | – | – | – | – | – | – | – | – | – | – | – | –
COc1ccc(/C=C2\CN(C(=O)CCSCCS(=O)(=O)O)C/C(=C\c3ccc(OC)cc3)C2=O)cc1 | Toxic | Non-toxic | 3.81 | 3.70 | 3.64 | – | 4.48 | 4.52 | < 4.00 | < 4.00 | 4.42 | 4.38 | 4.51 | 4.26 | < 4.00 | < 4.00 | 4.61 | Activity [17]: Toxic
O=C1/C(=C/c2ccc(Cl)cc2)CN(C(=O)CCSCCS(=O)(=O)O)C/C1=C\c1ccc(Cl)cc1 | – | Non-toxic | 4.45 | 4.38 | 4.00 | Non-toxic | 4.55 | 4.60 | 4.59 | 4.52 | 4.53 | 4.60 | 4.65 | 4.55 | 5.03 | 4.62 | 4.74 | –
O=C1/C(=C/c2ccc(Cl)cc2)CN(C(=O)CCSCCO)C/C1=C\c1ccc(Cl)cc1 | – | Non-toxic | 6.38 | 6.16 | 5.19 | Non-toxic | 6.77 | 6.72 | 6.49 | 6.59 | 6.77 | 6.59 | 5.96 | 7.00 | 6.68 | 6.34 | 7.10 | CC50 [19]: 0.97 µM; Ratio [20]: 8.3; Ratio IC50 [21]: 3.6; Activity [22]: Active; Ratio [23]: 8; Ratio IC50 [24]: 43; Ratio IC50 [25]: 7.6; Activity [26]: Active; Ratio [27]: 15.8; Ratio [28]: 17.1; CC50 [29]: 0.51 µM; Activity [30]: Active; CC50 [31]: 1 µM; Activity [32]: Active; CC50 [33]: 0.47 µM; CC50 at 48 h [34]: 8.6 µM; CC50 at 48 h [35]: 8.3 µM; CC50 at 48 h [36]: 7.2 µM
